According to ChEMBL document CHEMBL3228029, “Blood glucose lowering sulfonamides with asymmetric carbon atoms. 3. Related N-substituted carbamoylbenzoic acids” (J Med Chem, 1979):
Active and inactive are the calls of the source. The calls are words filed in the database; no cut-off is given here.

Legend:
Rattus norvegicus [1] = assay: Hypoglycemic activity in rat at 20 to 375 mg/kg, iv measured after 3 hrs by GOD-Perid method; assay type: functional, organism-based
Procedure, shortened: (§1)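 Female rats in the fed state were injected iv with the Na salt dissolved in 0.9% saline at four graded doses. Blood samples were taken at 1 and 3 h, and glucose was determined enzymatically by the GOD-Perid method. Effects were expressed relative to the control group (percent control value).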

Rattus norvegicus [2] = assay: Hypoglycemic activity in iv dosed rat measured after 1 hr by GOD-Perid method; assay type: functional
Procedure, shortened: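 Fed female rats received the compound iv as its Na salt in 0.9% saline at four doses. Blood was sampled 1 h post-injection and glucose measured enzymatically (GOD-Perid). Changes were expressed as percent of the control group, and linear dose-response curves were fitted. ED50 is the dose for 50% reduction of the mean control value, with 95% confidence limits.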

Rattus norvegicus [3] = assay: Hypoglycemic activity in rat at 0.16 to 2.5 mg/kg, iv measured after 3 hrs by GOD-Perid method; assay type: functional, organism-based; procedure, shortened: as §1
Rattus norvegicus [4] = assay: Hypoglycemic activity in rat at 9.6 to 150 mg/kg, iv measured after 3 hrs by GOD-Perid method; assay type: functional, organism-based; procedure, shortened: as §1
Rattus norvegicus [5] = assay: Hypoglycemic activity in rat at 0.0064 to 0.1 mg/kg, iv measured after 3 hrs by GOD-Perid method; assay type: functional, organism-based; procedure, shortened: as §1
Rattus norvegicus [6] = assay: Toxicity in rat assessed as suvival at 937.5 mg/kg, iv; assay type: organism-based; design: dose 937.5 mg/kg, route intravenous; settings: in vivo
Procedure, shortened: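 Survival was recorded in fed female rats after iv injection of the Na salt in 0.9% saline as the top dose of a four-dose series. Blood glucose was sampled at 1 and 3 h.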

Rattus norvegicus [7] = assay: Hypoglycemic activity in rat at 40 to 937.5 mg/kg, iv measured after 3 hrs by GOD-Perid method; assay type: functional, organism-based; procedure, shortened: as §1

COc1ccc(F)cc1[C@H](C)NC(=O)Cc1ccc(C(=O)O)cc1
Activity (Rattus norvegicus [1]): inactive
ED50 (Rattus norvegicus [2]): 63.9 mg/kg

COc1ccc(F)cc1[C@@H](C)NC(=O)Cc1ccc(S(=O)(=O)Nc2ncc(CC(C)C)cn2)cc1
Activity (Rattus norvegicus [3]): inactive
ED50 (Rattus norvegicus [2]): 0.81 mg/kg

COCCOc1cnc(NS(=O)(=O)c2ccccc2)nc1 [GLYMIDINE]
Activity (Rattus norvegicus [4]): inactive
ED50 (Rattus norvegicus [2]): 69.7 mg/kg

COc1ccc(F)cc1[C@H](C)NC(=O)Cc1ccc(S(=O)(=O)Nc2ncc(CC(C)C)cn2)cc1 [GLIFLUMIDE]
Activity (Rattus norvegicus [5]): inactive
ED50 (Rattus norvegicus [2]): 0.02 mg/kg

COc1ccc(F)cc1[C@@H](C)NC(=O)Cc1ccc(C(=O)O)cc1
Activity (Rattus norvegicus [6]): Toxic
Activity (Rattus norvegicus [7]): inactive
ED50 (Rattus norvegicus [2]): 1180 mg/kg
